Compound activity from PubChem BioAssay.
TAAR1 ag: human TAAR1 agonism | activation, % at 3 µM | 0.99% of 360,000 active | CHO RD-HGA16 TAAR1, Fluo-8 calcium fluorescence; vehicle wells 0%, saturating PEA agonist 100% | Q96RJ0 | AID 624467;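 active = activation above the mean activation of all test compounds in the run plus 3 SD, cut at about 38% in these data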
Target sequence (Q96RJ0 whole entry, looked up): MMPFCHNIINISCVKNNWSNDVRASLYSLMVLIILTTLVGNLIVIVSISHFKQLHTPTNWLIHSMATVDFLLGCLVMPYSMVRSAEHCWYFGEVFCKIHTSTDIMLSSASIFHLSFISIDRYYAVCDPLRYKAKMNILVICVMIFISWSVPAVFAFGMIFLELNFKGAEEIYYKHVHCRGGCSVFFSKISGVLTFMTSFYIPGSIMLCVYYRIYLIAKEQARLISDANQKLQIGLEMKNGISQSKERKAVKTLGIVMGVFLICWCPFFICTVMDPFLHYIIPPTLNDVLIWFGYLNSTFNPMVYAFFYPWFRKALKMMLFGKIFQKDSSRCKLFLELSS
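Signal – calcium-sensitive Fluo-8 signal, excitation 470-495, emission 515-575 nm · System – RD-HGA16 (CHO) cells co-expressing Gα16 and hTAAR1 · Incubation – 17-24 h seeding, 75 min 37 °C dye, 30 min RT · Compound dosing – 3 µM single concentration · Repeats – no replicates (n 1)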
OX1R antag-1: human HCRTR1 antagonism. AID 434989. CHO/OX1R cells, Fluo-8 calcium fluorescence, orexin A. inhibition, % at 5 µM. O43613. 0.43% of 330,000 active;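 active = inhibition above its plate's threshold, mean inhibition of all tested compounds on the plate plus 3 SD, cut at about 37% in these data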
Target sequence (O43613 whole entry, looked up): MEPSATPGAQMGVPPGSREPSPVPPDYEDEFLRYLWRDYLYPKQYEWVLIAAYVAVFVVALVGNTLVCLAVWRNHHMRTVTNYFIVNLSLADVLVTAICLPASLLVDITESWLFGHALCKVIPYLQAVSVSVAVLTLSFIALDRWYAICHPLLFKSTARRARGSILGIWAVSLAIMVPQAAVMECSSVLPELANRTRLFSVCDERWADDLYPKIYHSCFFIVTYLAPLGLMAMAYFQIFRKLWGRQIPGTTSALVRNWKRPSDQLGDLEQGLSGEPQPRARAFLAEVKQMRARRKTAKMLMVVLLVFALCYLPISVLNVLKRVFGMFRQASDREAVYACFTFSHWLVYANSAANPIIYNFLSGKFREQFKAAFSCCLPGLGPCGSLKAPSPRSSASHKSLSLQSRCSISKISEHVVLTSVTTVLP
OX1R antag-2: OX1R (human) antagonism; OX1R-expressing cells, FRET antagonist read-out; inhibition, % at 6.6 µM; 1.8% of 330,000 active; in the data active = inhibition mostly above about 38%, no sharp cut-off; inactive = mostly below about 40%
TAAR1 antag: antagonists of human TAAR1. 1.5% of 360,000 active. CHO RD-HGA16 TAAR1, Fluo-8 calcium fluorescence, antagonist. AID 624466. inhibition, % at 3 µM. Q96RJ0;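 active = inhibition above a per-plate cutoff, the mean inhibition of test compounds on that plate plus 3 SD, cut at about 49% in these data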
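Test system – hTAAR1-expressing CHO RD-HGA16 cells, Gα16-coupled · Also added – β-PEA at EC80 concentration, post-compound challenge · Compound – 3 µM, single point · Incubation – dye loading 75 min at 37 °C, then 30 min room temperature · Measured by – Fluo-8 intracellular calcium dye fluorescence, real-time kinetic reads · Benchmarks – vehicle and agonist controls · Replicates – singlicate, one well per test compound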
GPR7 antagonist: blocks human GPR7 receptor signaling; 1.1% of 290,000 active; GPR7-expressing cells, fluorescence antagonist assay; P48145; inhibition, % at 4.4 µM; in the data active = inhibition above about 16%, passing the limit was not always enough;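 note: cells stimulated with the agonist NPW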
CHO parental Ca: counter-screen for OX1R antagonists: effect in parental CHO cells. parental CHO-K1, ATP-induced calcium, Fluo-8 fluorescence. inhibition, % at 5.6 µM. 0.63% of 330,000 active. AID 463079;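 active = inhibition above that plate's mean sample inhibition plus 3 SD, cut at about 26% in these data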
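Test system: untransfected parental CHO cell line; also added: ATP stimulus; dosing: 5.6 µM, single dose; signal: calcium-sensitive Fluo-8 fluorescence; measure: percent inhibition of ATP-evoked calcium rise, normalized to controls; benchmarks: low control ATP plus DMSO, high control DMSO only; replication: one well per compound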
GPR7 antag conf: confirmation of human GPR7 antagonists; shares compounds with GPR7 antagonist; GPR7-expressing cells, calcium fluorescence antagonist mode; inhibition, % at 4.4 µM; 52% of 2,400 active; in the data active = inhibition above about 24%;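 note: stimulated with the GPR7 agonist NPW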
MCHR1 antagonist: antagonizes human MCHR1, a GPR7 antagonist counter-screen | inhibition, % at 4.4 µM | shares compounds with GPR7 antagonist | 62% of 2,400 active | MCHR1-expressing cells, fluorescence antagonist assay | AID 2148; in the data active = inhibition above about 22%
OX1R Ca confirm: confirmation of human orexin 1 receptor antagonists; shares compounds with OX1R antag-1; CHO/OX1R cells, orexin A calcium Fluo-8 fluorescence; inhibition, % at 5 µM; 38% of 1,100 active; AID 492963; in the data active = inhibition above about 29%
CHO Ca counter: counter-screen for OX1R antagonists: effect in parental CHO cells. parental CHO-K1, ATP-induced calcium, Fluo-8 fluorescence. 9.3% of 1,100 active. shares compounds with OX1R antag-1. AID 492965. inhibition, % at 5.6 µM;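 active = inhibition above a per-plate limit, the mean inhibition of that plate's test compounds plus 3 SD, cut at about 25% in these data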
TAAR1 ag conf: human TAAR1 agonism, confirmed. CHO RD-HGA16 TAAR1, Fluo-8 calcium fluorescence; scaled: DMSO 0%, maximal phenethylamine 100%. 82% of 2,400 active. shares compounds with TAAR1 ag. AID 651783. activation, % at 3 µM;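 active = activation above a cutoff set at the run's mean compound activation plus 3 SD, cut at about 39% in these data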
Ga16 ag counter: counter-screen for TAAR1 agonists: nonselective agonists in parental cells. shares compounds with TAAR1 ag. CHO-Ga16 parental, Fluo-8 calcium fluorescence; normalized to maximal ATP response, DMSO zero. activation, % at 3 µM. 50% of 2,400 active;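 active = activation above the run cutoff, the mean activation over all tested wells plus 3 SD, cut at about 12% in these data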
TAAR1 desens: counter-screen for human TAAR1 agonists: agonists that desensitize TAAR1. 46% of 2,400 active. inhibition, % at 3 µM. AID 651951. shares compounds with TAAR1 ag. CHO RD-HGA16 hTAAR1, Fluo-8 calcium, beta-PEA response inhibition;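 active = inhibition above the run cutoff, the mean inhibition of all test compounds plus 3 SD, cut at about 49% in these data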;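 note: beta-PEA stimulus applied at its EC80; loss of beta-PEA calcium signal after compound pretreatment read as receptor desensitization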
Ga16 antag count: nonselective Ga16 antagonist in TAAR1 agonist counter-screen. shares compounds with TAAR1 ag. CHO-Ga16 ATP-induced calcium, Fluo-8 fluorescence. inhibition, % at 3 µM. 39% of 2,400 active;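 active = inhibition above the plate's mean compound inhibition plus 3 SD, computed per plate, cut at about 22% in these data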
Of the large screens only hits and unclear results are named; the others gave an inactive call (follow-up assays come after a bar, where shown). Hits are enriched below; roughly 4.5% of the tested compounds scored in any of these assays.

O=C(Nc1ccc2c(c1)OCCO2)C1CCCN1S(=O)(=O)c1cccc2cccnc12 (stereo unspecified)	none
O=C(c1ccc(S(=O)(=O)Nc2ccccc2)cc1)N1CCCC(C(F)(F)F)C1 (stereo unspecified)	TAAR1 ag 116, TAAR1 antag 65, GPR7 antagonist 48 | GPR7 antag conf 61 | MCHR1 antagonist 36 | TAAR1 ag conf 99 | Ga16 ag counter 58 | TAAR1 desens 57 | Ga16 antag count 30
COc1cc(/C=C2\SC(=Nc3ccc(Cl)c(C(=O)O)c3)NC2=O)c(Br)c(Br)c1O	TAAR1 ag 98, TAAR1 antag 76, GPR7 antagonist 40 (no result: OX1R antag-1, OX1R antag-2, CHO parental Ca) | GPR7 antag conf 28 | MCHR1 antagonist 48 | TAAR1 ag conf 49 | Ga16 ag counter 58 | TAAR1 desens 57 | Ga16 antag count 70
CSc1ccc(Cn2nnc(C(=O)NCc3ccccc3)c2N)cc1	TAAR1 ag 98, TAAR1 antag 75, GPR7 antagonist 37 | GPR7 antag conf 57 | MCHR1 antagonist 52 | TAAR1 ag conf 105 | Ga16 ag counter 48 | TAAR1 desens 60 | Ga16 antag count 41
Cc1ccc(S(=O)(=O)N/N=C/c2ccc(OC3CSC3)cc2)cc1	TAAR1 ag 91, OX1R antag-1 84, TAAR1 antag 93, GPR7 antagonist 34, CHO parental Ca 56 | GPR7 antag conf 89 | MCHR1 antagonist 84 | TAAR1 ag conf 98 | Ga16 ag counter 56 | TAAR1 desens 97 | Ga16 antag count 71
OC(COc1ccc(CNCCc2ccccc2F)cc1)CN1CCCCC1 (stereo unspecified)	none (no result: TAAR1 ag, TAAR1 antag) | Ga16 ag counter inactive | Ga16 antag count inactive
CCOC(=O)c1c(CSC(=N)N)n(C)c2cc(Br)c(OC(C)=O)cc12	none
CN(/N=C/c1ccc(-c2ccc([N+](=O)[O-])cc2)o1)c1ccccc1	TAAR1 ag 66, OX1R antag-1 60, TAAR1 antag 68, GPR7 antagonist 45, CHO parental Ca 53 | GPR7 antag conf 56 | MCHR1 antagonist 71 | TAAR1 ag conf 44 | Ga16 ag counter 71 | TAAR1 desens 63 | Ga16 antag count 74
CC(C)(C)c1ccc(S(=O)(=O)N2CCN(Cc3cc4c(cc3O)OCO4)CC2)cc1	none (no result: GPR7 antagonist)
CC(=O)Nc1ccc(Sc2ncccc2C(=O)Nc2ccc(OC(F)(F)F)cc2)cn1	TAAR1 ag 139, OX1R antag-1 88, TAAR1 antag 104, GPR7 antagonist 97, CHO parental Ca 77 | GPR7 antag conf 98 | MCHR1 antagonist 103 | TAAR1 ag conf 143 | Ga16 ag counter 107 | TAAR1 desens 104 | Ga16 antag count 90
CCOC(=O)Cn1c(=O)oc2cc(S(=O)(=O)Nc3ccc(F)cc3)ccc21	TAAR1 ag 89, GPR7 antagonist 25, CHO parental Ca 23 | GPR7 antag conf 42 | MCHR1 antagonist 37 | TAAR1 ag conf 109 | Ga16 ag counter 69 | TAAR1 desens 52 | Ga16 antag count 32
CCOC(=O)CCCCCC(=O)Nc1ccc2c(c1)C(=O)N([C@@H](C)CO)C[C@@H](C)[C@H](CN(C)S(=O)(=O)c1cccs1)OCCCC[C@H](C)O2	none (no result: OX1R antag-1, OX1R antag-2, GPR7 antagonist, CHO parental Ca)
Cc1ccc(C(=O)CSC2=C(C#N)C(c3ccco3)CC(=O)N2)c(C)c1 (stereo unspecified)	TAAR1 ag 74, GPR7 antagonist 41 | GPR7 antag conf 71 | MCHR1 antagonist 64 | OX1R Ca confirm 39 | CHO Ca counter inactive | TAAR1 ag conf 48 | Ga16 ag counter 25 | TAAR1 desens inactive | Ga16 antag count 24
Cc1ccc(NS(=O)(=O)c2ccc(C(=O)NCc3ccccn3)cc2)cc1	TAAR1 ag 96, GPR7 antagonist 30 | GPR7 antag conf 44 | MCHR1 antagonist 33 | TAAR1 ag conf 110 | Ga16 ag counter 60 | TAAR1 desens 54 | Ga16 antag count 31
CN(C)CCCN(C(=O)c1ccc(S(=O)(=O)N2CCc3ccccc3C2)cc1)c1nc2ccc(F)cc2s1	TAAR1 ag 75, TAAR1 antag 50, GPR7 antagonist 46 | GPR7 antag conf 76 | MCHR1 antagonist 63 | TAAR1 ag conf 69 | Ga16 ag counter 46 | TAAR1 desens inactive | Ga16 antag count 42
Cc1ccc(C(=O)N2CCC(C(=O)Nc3cccc([N+](=O)[O-])c3)CC2)cc1	none
O=C(CNS(=O)(=O)c1ccc([N+](=O)[O-])cc1)N/N=C\c1ccc(O)cc1	TAAR1 ag 68, TAAR1 antag 68, GPR7 antagonist 41 | GPR7 antag conf 46 | MCHR1 antagonist 34 | TAAR1 ag conf 101 | Ga16 ag counter 39 | TAAR1 desens 89 | Ga16 antag count 63
N#CC(C#N)=C1C=C2C=C(N3CCOCC3)CCC2CC1 (stereo unspecified)	TAAR1 ag 682, TAAR1 antag 109, GPR7 antagonist 34 (no result: OX1R antag-1, OX1R antag-2, CHO parental Ca) | GPR7 antag conf 82 | MCHR1 antagonist 96 | TAAR1 ag conf 726 | Ga16 ag counter 880 | TAAR1 desens 106 | Ga16 antag count 103
COc1ccc2ccccc2c1/C=N/Nc1ccc(Cl)c(C(=O)O)c1	none
CCOC(=O)CCc1nc2ccccc2[nH]1	none
CCOc1cc(CNCC(C)C)cc(Cl)c1OCc1ccccc1	none
